# Shown are actives, neighbours in structure and some others; about 1.7% of the full set was active somewhere.
# PABP1 MLLE inh – inhibitors of PABP1 MLLE–PAM2 peptide binding, primary screen, biochemical, fluorescence polarization, FITC-PAM2, GST-MLLE | Polyadenylate-binding protein 1 (Homo sapiens), P11940 | inhibition, % at 20 µM | 360,000 tested, 0.36% active | AID 588489, 2011; in the data active means inhibition above about 35%, passing the limit was not always enough
# Target sequence (P11940 whole entry, looked up): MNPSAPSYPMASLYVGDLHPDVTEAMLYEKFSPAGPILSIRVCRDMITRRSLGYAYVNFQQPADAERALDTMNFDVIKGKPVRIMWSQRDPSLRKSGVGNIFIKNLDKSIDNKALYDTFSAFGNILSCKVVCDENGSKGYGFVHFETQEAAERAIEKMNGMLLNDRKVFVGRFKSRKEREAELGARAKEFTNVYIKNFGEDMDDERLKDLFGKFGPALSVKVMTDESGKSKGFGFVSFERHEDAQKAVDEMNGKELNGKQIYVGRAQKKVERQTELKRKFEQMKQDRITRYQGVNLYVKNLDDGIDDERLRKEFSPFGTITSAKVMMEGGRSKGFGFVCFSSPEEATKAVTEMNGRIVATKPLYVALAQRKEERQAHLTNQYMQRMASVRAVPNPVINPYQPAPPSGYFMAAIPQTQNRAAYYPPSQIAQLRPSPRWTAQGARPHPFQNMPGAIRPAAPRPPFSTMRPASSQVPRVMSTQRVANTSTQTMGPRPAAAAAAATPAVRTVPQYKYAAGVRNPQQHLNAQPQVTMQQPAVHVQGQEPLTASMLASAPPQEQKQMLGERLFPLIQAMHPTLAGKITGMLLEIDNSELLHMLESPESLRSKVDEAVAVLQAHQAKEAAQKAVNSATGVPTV
# MT1-MMP act inh – blockers of MT1-MMP proenzyme processing, primary screen, HT1080 RFP-PRO-GFP cells, GFP/RFP fluorescence; 360,000 tested, 0.061% active; GFP/RFP ratio change, % at 20 µM; GFP/RFP ratio fluorescence, overnight; percent of plate control window, DMSO zero; Matrix metalloproteinase-14 (Homo sapiens), P50281; AID 651647, 2012;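 active means GFP/RFP ratio change of at least 30% with cell ATP level not reduced by more than half and red fluorescence within 50% of control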
#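 Assay system: HT1080 RFP-PRO-GFP cells | Dosing: 20 µM single dose, 1% DMSO | Incubation: Cells overnight before dosing, compound overnight, 37 °C, 5% CO2 | Evaluation: GFP/RFP fluorescence ratio | Control set: DMSO-only wells and HT1080 RFP-L50D-GFP cell wells as references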
# PABP polyA inh – PABP poly(A) RNA binding inhibitors, primary screen, biochemical, fluorescence polarization, uHTS; Polyadenylate-binding protein 1 (Homo sapiens), P11940; inhibition, % at 35 µM; 290,000 tested, 1% active;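 further: calls also rest on retests at 20 µM and on dose response follow-up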
# SKN-1 block – suppressors of acrylamide-induced Pgst-4::GFP reporter in worms, primary screen, SKN-1 inhibitor project, whole organism, uHTS, GFP/RFP fluorescence ratio, strain VP596 | C. elegans VP596 Pgst-4::GFP/RFP ratio, 24 h | 360,000 tested, 0.49% active | inhibition, % at 21.8 µM;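 active means interference check ratio from 0.5 to 1.5 plus GFP to RFP signal ratio inhibition reaching or exceeding a fixed threshold, cut at about 30% in these data, passing the limit was not always enough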
# eIF4H FP inh – human eIF4H binding inhibitors, primary screen, translation initiation inhibitor project, biochemical, uHTS, fluorescence polarization | eIF4H fluorescence polarization binding assay | inhibition, % at 35 µM | 290,000 tested, 0.94% active | AID 2012, 2009;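 further: calls also rest on retests at 20 µM and on dose response follow-up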
# Numbers stand for hits; – = inactive; ? = inconclusive; · = not tested or not shown; + = active, no number. Unless noted, how the calls were made is not given here.
SMILES,PABP1 MLLE inh,MT1-MMP act inh,PABP polyA inh,SKN-1 block,eIF4H FP inh
O=C(Cn1nnc(-c2ccccc2)n1)Nc1cccc(S(=O)(=O)N2CCOCC2)c1,–,–,·,–,·
Cn1/c(=N/N=C/c2ccccn2)sc2ccccc21,–,–,–,42,–
CC1=NN(CCC#N)C(=O)/C1=C/c1ccc(N(C)C)cc1,–,–,–,–,77
Cc1ccc(C)c(Cn2nc(-c3cc(C)ccc3C)ccc2=O)c1,–,–,–,–,–
CCOc1ccc(NC(=O)CCN2CCN(C)CC2)cc1,–,–,–,37,–
CC(=O)c1ccc(NC(=S)Nc2ccc(Br)c(Cl)c2)cc1,44,–,–,–,–
Brc1ccc(-c2cn3cccnc3n2)cc1,–,–,–,48,–
CC(C)(C)NC(=O)C1(N2C(=O)c3ccccc3C2=O)CCCC1,–,–,·,–,·
Cn1c(N=Nc2ccccc2)nc2ccccc21,–,–,–,40,?
O=C(CN1CCN(S(=O)(=O)c2ccc(Cl)s2)CC1)N1CCOCC1,–,–,–,–,–
COc1cc(C(=S)N2CCCC2)ccc1O,40,–,–,–,–
CSC1=N/C(=C\c2ccccc2F)C(=O)S1,–,–,–,–,–
O=C(O)CCCN1C(=O)/C(=C\c2ccco2)SC1=S,–,–,95.9,–,99.9
COC(=O)CC1=C(C(=O)OC)C(c2ccncc2)C(C#N)=C(N)O1 (stereo not given),–,–,105,–,–
O=C(Nc1ccc(NC(=O)C2CCCCC2)nc1)c1cccs1,–,–,–,–,–
N=C1/C(=C/c2ccc(-c3cccc(C(=O)O)c3)o2)C(=O)N=C2SC=C(c3ccccc3)N12,–,–,11.2,–,51.8
CCn1c(C)c(C(C)=O)c(N2CCN(c3ccccc3)CC2)nc1=S,–,–,120.4,–,127.5
Cc1cccc(C)c1-n1c(C)nn(CC#N)c1=O,–,–,–,–,–
Cc1[nH]c(C)c(S(=O)(=O)N2CCN(c3cccc(Cl)c3)CC2)c1C(=O)N1CCCCC1,–,–,–,–,–
COc1cc(CCC(=O)Nc2ccc(S(=O)(=O)NC3=NCCCCC3)cc2)cc(OC)c1OC,–,–,–,–,+
Nc1c(C(=O)Nc2ccccc2F)sc2nc(-c3ccco3)ccc12,–,–,73,–,90
O=C(CSc1nnc(COc2cccc3ccccc23)o1)N1c2ccccc2CCc2ccccc21,–,–,–,45,–
Cc1cc(C(=O)Nc2ccccc2C(=O)O)ccc1NC(=O)COc1cccc(C)c1C,–,–,–,–,–
COc1ccc(-c2csc(NC(=O)CSc3n[nH]c(C)n3)n2)cc1,–,·,–,–,–
O=C(NC(=S)Nc1cccc2cccnc12)c1ccccc1,39,–,–,–,–
SMILES,PABP1 MLLE inh,MT1-MMP act inh,PABP polyA inh,SKN-1 block,eIF4H FP inh
O=C(NC1CCCC1)c1ccc2nc(-c3ccco3)c(-c3ccco3)nc2c1,–,–,60,–,102
Cc1cccc(NC(=O)CN(C)C(=O)C2CCCC2)c1C,–,–,·,–,·
CCCCCC[n+]1ccccc1/C=C/c1ccc(N(C)C)cc1,–,–,·,–,·
Cc1[nH]nc2c(=S)[nH]c(=O)[nH]c12,40,–,·,–,·
Nc1ccc(C#Cc2ccccc2)cc1,–,–,–,–,–
COC(=O)[C@]1(Cc2ccccc2)N[C@H](CN(C)C(=O)c2ccc(C)cc2)[C@@H]2C(=O)N(Cc3ccccc3)C(=O)[C@@H]21,–,–,·,–,·
Cc1ccc(-c2nc3cccnc3o2)cc1NC(=O)COc1ccc(Cl)cc1C,–,–,–,–,–
CC(=O)Nc1nc2ccccc2n1CCOc1ccccc1,–,–,–,–,–
COC(=O)c1sc2nc(-c3ccco3)ccc2c1N,–,–,–,–,55
Cc1ccc(S(=O)(=O)/C(C#N)=C/c2c(N3CCN(C)CC3)nc3c(C)cccn3c2=O)cc1,–,–,–,–,52.0
O=C(Nc1nc(-c2ccccc2)cs1)c1ccccc1F,–,–,–,53,–
CCn1c(CNC(=O)c2ccccc2F)nnc1SCC(=O)NC1CCCCC1C (stereo not given),–,–,–,–,–
CCN(C(=O)COC(=O)c1cn(-c2ccccc2)nc1-c1ccccc1)C1CCS(=O)(=O)C1 (stereo not given),–,–,–,–,–
COc1cc(OC)cc(C(=O)NNC(=O)CCC2CCCC2)c1,–,–,·,–,·
COC(=O)C1=C(C(=O)OC)C(c2cc(Br)ccc2O)c2sc(=O)[nH]c2S1 (stereo not given),44,–,–,–,–
CC1CCCC(C)N1/N=C/c1ccccc1Br (stereo not given),–,–,–,–,–
Fc1ccc(N2CCN(c3cnc4ccccc4n3)CC2)cc1,–,–,–,63,–
CCOC(=O)c1csc(NC(=O)CSc2nnnn2-c2ccc(OC)cc2)n1,–,–,–,–,–
CCN(CC)S(=O)(=O)c1cccc(-c2nnc(SCCOc3ccccc3)o2)c1,–,–,–,–,–
Cc1ccc(NC(=O)CN2C(=O)NC(Cc3ccccc3)C2=O)cc1Cl (stereo not given),–,·,·,–,·
COc1cccc(/C=N/NC(=S)Nc2cccnc2)c1,–,–,?,–,–
O=C(O)c1cccc(NC(=S)NC(=O)c2cccc(OCc3ccccc3)c2)c1,40,–,–,–,–
COc1ccc(S(=O)(=O)N2CCCCCC2)cc1C(=O)N(C)Cc1ccc(OC)c(OC)c1OC,–,–,·,–,·
CCOC1=C2[C@H](c3ccccc3)N(S(=O)(=O)c3ccc(C)cc3)C[C@H]2n2c(=O)n(-c3ccccc3)c(=O)n2C1,–,–,·,–,·
CC(C)n1c(SCC(=O)Nc2nncs2)nnc1-c1ccco1,·,·,41,·,72
SMILES,PABP1 MLLE inh,MT1-MMP act inh,PABP polyA inh,SKN-1 block,eIF4H FP inh
COc1ccc(NS(=O)(=O)c2ccc(C)c(NC(=O)c3ccc(C)c(S(=O)(=O)N4CCOCC4)c3)c2)cc1,–,–,–,–,–
COc1ccc(Sc2nnc(Cc3ccccc3)c3ccccc23)cc1,40,–,–,–,–
CC(=O)Nc1ccc(NC(=S)NC(=O)c2ccc([N+](=O)[O-])cc2)cc1,40,–,–,–,–
Nc1ccc2oc3ccc(N)cc3c(=O)c2c1,–,–,60.2,–,79.0
Cn1cccc1/C=C1\SC(=O)N(c2ccc(O)cc2)C1=O,–,–,80,–,0.7
Cc1ccccc1CN1CCN(CC2CC2)CC1CCO (stereo not given),–,–,–,–,–

# Compound activity deposited in PubChem BioAssay by Sanford-Burnham Center for Chemical Genomics.
